Source: ChEMBL document CHEMBL3259711, “Synthesis, anti-HIV and cytostatic evaluation of 3'-deoxy-3'-fluorothymidine (FLT) pro-nucleotides” (Bioorg Med Chem Lett, 2014)

Key:
[1] = system: Human immunodeficiency virus 1; assay: Antiretroviral activity against HIV-1 3B infected in human CEM/0 cells expressing thymidine kinase assessed as inhibition of virus-induced giant cell formation after 4 to 5 days by microscopic analysis; assay type: functional, organism-based; conditions: Human immunodeficiency virus 1, 3B, CCRF-CEM
In short: (§1)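 CEM cells (~3 × 10⁵/mL; wild-type or thymidine kinase-deficient) infected with 100 CCID₅₀/mL HIV-1(IIIB) or HIV-2(ROD) with serial compound dilutions; 4–5 days at 37 °C, humidified CO₂. Syncytium (giant cell) formation scored microscopically; EC₅₀ = concentration inhibiting giant cell formation by 50%. Means of at least 2–3 independent experiments.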

[2] = system: Human immunodeficiency virus 2; assay: Antiretroviral activity against HIV-2 ROD infected in human CEM/0 cells expressing thymidine kinase assessed as inhibition of virus-induced giant cell formation after 4 to 5 days by microscopic analysis; assay type: functional, organism-based; conditions: Human immunodeficiency virus 2, ISOLATE ROD, CCRF-CEM; in short: as §1
[3] = system: Human immunodeficiency virus 2; assay: Antiretroviral activity against HIV-2 ROD infected in thymidine kinase-deficient human CEM cells assessed as inhibition of virus-induced giant cell formation after 4 to 5 days by microscopic analysis; assay type: functional, organism-based; conditions: Human immunodeficiency virus 2, ISOLATE ROD, CCRF-CEM; in short: as §1
[4] = system: CCRF-CEM; assay: Cytostatic activity against human CEM/0 cells expressing thymidine kinase assessed as inhibition of cell proliferation after 48 hrs by Coulter counter analysis; assay type: functional, cell-based
In short: (§2)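 Tumour cells ((5–7.5) × 10⁴ per well) grown with test compound for 48 h at 37 °C, humidified CO₂; cells counted by Coulter counter. IC₅₀ = concentration inhibiting proliferation by 50%. Means of at least 2–3 independent experiments.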

[5] = system: CCRF-CEM; assay: Cytostatic activity against thymidine kinase-deficient human CEM cells assessed as inhibition of cell proliferation after 48 hrs by Coulter counter analysis; assay type: functional, cell-based; in short: as §2
[6] = system: L1210; assay: Cytostatic activity against mouse L1210 cells assessed as inhibition of cell proliferation after 48 hrs by Coulter counter analysis; assay type: functional, cell-based; conditions: L1210, 48 h; in short: as §2
[7] = system: Human immunodeficiency virus 2; assay: Ratio of EC50 for HIV-2 ROD infected in thymidine kinase-deficient human CEM cells to EC50 for HIV-2 ROD infected in human CEM/0 cells expressing thymidine kinase; assay type: functional, ISOLATE ROD, CCRF-CEM
[8] = system: CCRF-CEM; assay: Cytostatic activity against thymidine kinase-deficient human CEM cells assessed as inhibition of cell proliferation at EC50 after 48 hrs by Coulter counter analysis; assay type: cell-based
[9] = Cytostatic activity against human CEM/0 cells expressing thymidine kinase assessed as inhibition of cell proliferation at EC50 after 48 hrs by Coulter counter analysis; assay type: cell-based; conditions: ccrf-cem

| Compound | EC50 [1] | EC50 [2] | EC50 [3] | IC50 [4] | IC50 [5] | IC50 [6] | Ratio EC50 [7] | Activity [8] | Activity [9] |
| --- | --- | --- | --- | --- | --- | --- | --- | --- | --- |
| Cc1cn([C@H]2C[C@H](F)[C@@H](COP(=O)(N[C@@H](C)C(=O)OCc3ccccc3)Oc3cccc4ccccc34)O2)c(=O)[nH]c1=O (some centres undefined) | 0.12 µM | 0.18 µM | 2.1 µM | 54 µM | 57 µM | 5.2 µM | – | – | – |
| Cc1cn([C@H]2C[C@H](F)[C@@H](CO)O2)c(=O)[nH]c1=O [ALOVUDINE] | 0.0062 µM | 0.018 µM | > 50 µM | 39 µM | > 250 µM | 0.081 µM | > 1000 | – | – |
| CCOC(=O)[C@H](C)NP(=O)(OC[C@H]1O[C@@H](n2cc(C)c(=O)[nH]c2=O)C[C@@H]1F)Oc1ccccc1 (some centres undefined) | 0.1 µM | 0.24 µM | 1.3 µM | > 250 µM | > 250 µM | 4.4 µM | – | – | – |
| CCOC(=O)[C@H](C)NP(=O)(OC[C@H]1O[C@@H](n2cc(C)c(=O)[nH]c2=O)C[C@@H]1F)Oc1cccc2ccccc12 (some centres undefined) | 0.16 µM | 0.18 µM | 5.2 µM | 81 µM | 138 µM | 6 µM | – | – | – |
| COP(=O)(N[C@@H](C)C(=O)OCc1ccccc1)OC[C@H]1O[C@@H](n2cc(C)c(=O)[nH]c2=O)C[C@@H]1F (some centres undefined) | 0.65 µM | 1.6 µM | 89 µM | 100 µM | > 250 µM | 43 µM | – | – | – |
| Cc1cn([C@H]2C[C@H](F)[C@@H](COP(=O)(N[C@@H](C)C(=O)OC(C)(C)C)Oc3ccccc3)O2)c(=O)[nH]c1=O (some centres undefined) | 0.29 µM | 0.9 µM | > 50 µM | 124 µM | > 250 µM | 6.3 µM | – | – | – |
| Cc1cn([C@H]2C[C@H](F)[C@@H](COP(=O)(N[C@@H](C)C(=O)OCc3ccccc3)Oc3ccccc3)O2)c(=O)[nH]c1=O (some centres undefined) | 0.13 µM | 0.18 µM | 2 µM | 117 µM | 172 µM | 5.8 µM | – | – | – |
| Cc1cn([C@H]2C[C@H](F)[C@@H](COP(=O)(N[C@@H](C)C(=O)OCC(C)(C)C)Oc3cccc4ccccc34)O2)c(=O)[nH]c1=O (some centres undefined) | 0.032 µM | 0.08 µM | 0.87 µM | 14 µM | 20 µM | 1.9 µM | 10 | Non-toxic | Non-toxic |
| Cc1cn([C@H]2C[C@H](F)[C@@H](COP(=O)(N[C@@H](C)C(=O)OC(C)(C)C)Oc3cccc4ccccc34)O2)c(=O)[nH]c1=O (some centres undefined) | 2.3 µM | 4.7 µM | > 50 µM | 148 µM | > 250 µM | 36 µM | – | – | – |
| Cc1cn([C@H]2C[C@H](F)[C@@H](COP(=O)(N[C@@H](C)C(=O)OC(C)C)Oc3cccc4ccccc34)O2)c(=O)[nH]c1=O (some centres undefined) | 0.56 µM | 1 µM | > 50 µM | 206 µM | > 250 µM | 24 µM | – | – | – |
| Cc1cn([C@H]2C[C@H](F)[C@@H](COP(=O)(N[C@@H](C)C(=O)OCC(C)(C)C)N[C@@H](C)C(=O)OCC(C)(C)C)O2)c(=O)[nH]c1=O | 0.017 µM | 0.045 µM | 20 µM | 66 µM | 43 µM | 3.8 µM | – | – | – |
| Cc1cn([C@H]2C[C@H](F)[C@@H](COP(=O)(N[C@@H](C)C(=O)OC(C)C)Oc3ccccc3)O2)c(=O)[nH]c1=O (some centres undefined) | 0.75 µM | 1.1 µM | 28 µM | 145 µM | > 250 µM | 23 µM | – | – | – |
| COC(=O)[C@H](C)NP(=O)(OC[C@H]1O[C@@H](n2cc(C)c(=O)[nH]c2=O)C[C@@H]1F)Oc1cccc2ccccc12 (some centres undefined) | 0.43 µM | 0.65 µM | 3 µM | 66 µM | 112 µM | 3 µM | – | – | – |
| COC(=O)[C@H](C)NP(=O)(OC[C@H]1O[C@@H](n2cc(C)c(=O)[nH]c2=O)C[C@@H]1F)Oc1ccccc1 (some centres undefined) | 0.55 µM | 1.3 µM | 4.7 µM | > 250 µM | > 250 µM | 8.2 µM | – | – | – |
| Cc1cn([C@H]2C[C@H](F)[C@@H](COP(=O)(N[C@@H](C)C(=O)OC3CCCCC3)Oc3cccc4ccccc34)O2)c(=O)[nH]c1=O (some centres undefined) | 0.048 µM | 0.14 µM | 2 µM | 13 µM | 20 µM | 2.9 µM | – | Non-toxic | Non-toxic |
| Cc1cn([C@H]2C[C@H](F)[C@@H](COP(=O)(N[C@@H](C)C(=O)OCc3ccccc3)N[C@@H](C)C(=O)OCc3ccccc3)O2)c(=O)[nH]c1=O | 0.036 µM | 0.13 µM | 1 µM | 17 µM | 22 µM | 1.2 µM | – | Non-toxic | Non-toxic |
